The target in series [1] is T1, Sphingosine 1-phosphate receptor 1 (Homo sapiens, UniProt P21453). Description: Agonist activity at EGFP-tagged S1P1 receptor expressed in human […] cells assessed as receptor internalization in endosomes after 60 mins. Format: functional, cell-based. The method, boiled down: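 S1P1 Redistribution assay measuring agonist activity; EC50 values reported in μM.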

Series [2] is described as follows: Cytotoxicity against HLF cells. In kind it is cell-based. To be noted: human, read-out: TC50 (the source's name). The procedure, abridged: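 Cytotoxicity was determined by the MTT method in HLF cells; TC50 values reported in μM.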
A short description of series [3]: Ratio of TC50 for compound to FTY720 for HLF cells. The conditions noted are these: human. In kind it is ADME, cell-based.
The subject of series [4] is S1P1 receptor. Briefly: Therapeutic index, ratio of TC50 for HLF cells to EC50 for S1P1 receptor. In kind it is cell-based. The conditions noted are these: human, read-out: TI.
Series [5] deals with Mus musculus. Description: Immunosuppressant activity in Balb/C mouse assessed as decrease in circulating CD3+ T cells at 1 mg/kg, po measured after 30 mins by flow cytometric analysis. Format: functional, T-cell. Details: scale not given: the % may be the effect or the level left; call rule not given here. The procedure, abridged: (§1)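 Oral dosing of BALB/C mice at 0.1, 0.3, 1, 3 or 10 mg/kg. Peripheral blood CD3+ T cells were counted, and the result is expressed as percent decrease of CD3+ cells.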
A general note: Flow cytometry measures light scatter and fluorescence of single cells or particles in a stream.

For series [6], the system named is Mus musculus. Briefly: Immunosuppressant activity in Balb/C mouse assessed as decrease in circulating CD3+ T cells at 3 mg/kg, po measured after 30 mins by flow cytometric analysis. Format: functional, T-cell. Also noted: scale not given: the % may be the effect or the level left. The procedure, abridged:
as §1

Series [7] relates to Mus musculus. Description: Immunosuppressant activity in Balb/C mouse assessed as decrease in circulating CD3+ T cells at 10 mg/kg, po measured after 30 mins by flow cytometric analysis. In kind it is functional, T-cell. Details: scale not given: the % may be the effect or the level left. The method, boiled down:
as §1

In series [8] the test system is Mus musculus. Description: Immunosuppressant activity in po dosed Balb/C mouse assessed as decrease in circulating CD3+ T cells measured after 30 mins by flow cytometric analysis. The conditions noted are these: T-cell. In kind it is functional, organism-based. The procedure, abridged:
as §1

Series [9] relates to Mus musculus. Briefly: Immunosuppressant activity in Balb/C mouse assessed as decrease in circulating CD3+ T cells at 0.3 mg/kg, po measured after 30 mins by flow cytometric analysis. Also noted: scale not given: the % may be the effect or the level left. Format: functional, T-cell. The procedure, abridged: as §1
The test system of series [10] is Mus musculus. Description: Immunosuppressant activity in Balb/C mouse assessed as decrease in circulating CD3+ T cells at 0.1 mg/kg, po measured after 30 mins by flow cytometric analysis. In kind it is functional, T-cell. Details: scale not given: the % may be the effect or the level left. The procedure, abridged: as §1
The target of series [11] is T1, Sphingosine 1-phosphate receptor 1. The conditions noted are these: UOS2, 3 uM.
Series [12] shares this target. The conditions noted are these: UOS2, 10 uM.
Series [13] concerns the target T2, Sphingosine 1-phosphate receptor 4 (Homo sapiens, UniProt O95977).
T2 sequence (O95977 whole entry): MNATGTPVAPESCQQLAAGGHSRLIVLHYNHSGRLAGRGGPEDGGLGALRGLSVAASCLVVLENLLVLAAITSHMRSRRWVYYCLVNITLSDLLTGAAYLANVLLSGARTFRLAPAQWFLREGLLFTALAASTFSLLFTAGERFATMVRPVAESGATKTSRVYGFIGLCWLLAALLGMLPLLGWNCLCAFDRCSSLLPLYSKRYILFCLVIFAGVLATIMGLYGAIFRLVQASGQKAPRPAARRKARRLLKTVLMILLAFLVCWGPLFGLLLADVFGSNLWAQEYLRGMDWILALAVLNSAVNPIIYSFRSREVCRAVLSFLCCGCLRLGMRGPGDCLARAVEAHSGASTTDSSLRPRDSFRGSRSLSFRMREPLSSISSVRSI
Description: Agonist activity at human S1P4 expressed in CHO cells after 60 mins by [35S]GTPgammaS binding assay. Format: functional, cell-based.

The structures appear in SMILES notation.

T1 sequence (P21453 whole entry): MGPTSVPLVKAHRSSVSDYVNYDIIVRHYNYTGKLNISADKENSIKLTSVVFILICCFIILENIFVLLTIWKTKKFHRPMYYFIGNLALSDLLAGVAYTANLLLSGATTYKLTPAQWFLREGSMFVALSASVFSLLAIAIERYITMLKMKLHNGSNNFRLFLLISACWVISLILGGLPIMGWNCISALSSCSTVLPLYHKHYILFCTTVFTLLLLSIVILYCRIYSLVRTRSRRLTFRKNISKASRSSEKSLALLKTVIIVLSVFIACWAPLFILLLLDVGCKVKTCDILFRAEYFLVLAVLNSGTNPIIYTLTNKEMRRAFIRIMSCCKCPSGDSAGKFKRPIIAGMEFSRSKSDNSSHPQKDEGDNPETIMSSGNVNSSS

Consider `NC(=O)C1(CCc2ccc(OCc3ccccc3Cl)cc2)COC(=O)N1` (stereo unspecified), for which, in series [1] (read-out: EC50), the EC50 (commonly the midpoint of the concentration-response curve) was more than 100 µM.

As for `NC(=O)C1(CCc2ccc(OCCCc3ccccc3)cc2)COC(=O)N1` (stereo unspecified), the EC50 in series [1] (read-out: EC50) turned out to be 3.63 µM. Besides, the CC50 in series [2] worked out at 26.4 µM. The values for the selectivity ratio in series [3] and in series [4] were 8 and 7.28, respectively.

For `Cc1ccccc1COc1ccc(CCC2(C(N)=O)COC(=O)N2)cc1` (stereo unspecified), the EC50 entry in series [1] (uos2) is “Not Active”.

Take `CCCCCCCCOc1ccc(CCC2(C(N)=O)COC(=O)N2)cc1` (stereo unspecified): the Activity in series [5] was 20%; in series [6], 53%; in series [7], 84.3%; in series [8] it was “Dose-dependent effect”; in [9], 1.7%. Moreover, the EC50 in series [1] (read-out: EC50) came out at 2.84 µM. In addition, the CC50 in series [2] is 121 µM. Moreover, the selectivity ratio in series [4] was 42.6.

Consider `CCCCCCCCc1ccc(CCC(N)(CO)CO)cc1.Cl` [FINGOLIMOD HYDROCHLORIDE], for which the Activity in [5] was determined as 79%; in series [6], 80.7%; in series [7], 86.6%; in [10], 9.7%; in series [9] it was 47.2%. Further, in series [2], the CC50 was determined as 3.15 µM. In addition, the maximal response (Emax) (usually the size of the effect at its maximum, as opposed to the concentration needed) stood at 37% in series [11] and 54% in series [12].

Take `NC(=O)C1(CCc2ccc(OCc3ccc(Cl)cc3)cc2)COC(=O)N1` (stereo unspecified): in series [1] (read-out: EC50), the EC50 turned out to be 1.1 µM. In series [2], the CC50 is 27.9 µM. Moreover, the selectivity ratio came out at 8 in series [3] and 25.4 in [4].

In the case of `CCCCCCCCc1ccc(CC[C@](N)(CO)COP(=O)(O)O)cc1` [FTY720-P], in series [13], the IC50 (usually the point on the concentration scale where inhibition reaches its midpoint) was determined as 0.0022 µM.

Take `CC(C)(C)c1ccc(COc2ccc(CCC3(C(N)=O)COC(=O)N3)cc2)cc1` (stereo unspecified): the half-maximal effective concentration (EC50) in series [1] (read-out: EC50) is 2.72 µM. The CC50 in series [2] came out at 25.4 µM. The selectivity ratio was found to be 8 in series [3] and 9.35 in series [4].
